Measured values of several laboratories.
Each line is one published result; the experiments were not run side by side.
CDK3: Cyclin-dependent kinase 3 (CDK3, Homo sapiens, UniProt Q00526)
CDK3 with cyclin E: Cyclin-dependent kinase 3, with cyclin E (CDK3, Homo sapiens, UniProt Q00526)

CCCCC(=O)Nc1ccc(-c2ccc3ncn(CCC)c(=O)c3c2)cn1 — remaining binding (CDK3; binding; competition with immobilised ligand; 0.5 µM): 93%
C1=C/COCc2cc(ccc2OCCN2CCCC2)Nc2nccc(n2)-c2cccc(c2)COC/1 — remaining signal (CDK3; cell-free assay; 0.1 µM): 100%
CC#CC(=O)N1CCC[C@H]1c1nc(-c2ccc(C(=O)Nc3ccccn3)cc2)c2c(N)nccn12 — inhibition (CDK3; enzyme activity; inhibitor; 1 µM): 8%
Cc1ccc(NC(=O)c2ccnc(C(F)(F)F)c2)cc1-c1cc(OCCO)nc(N2CCOCC2)c1 — remaining binding (CDK3; binding; competition with immobilised ligand; 1 µM): 89%
N#Cc1ccc(NC(=O)Nc2ccccc2)cc1 — remaining binding (CDK3; cell-free assay; competition with immobilised ligand; 25 µM): 98%
C[C@]1(O)CCCN(c2nc(Nc3ccc(S(=O)(=O)N[C@H]4CC[C@H](CN5CCN(c6ccc(C7CCC(=O)NC7=O)cc6F)CC5)CC4)cc3Cl)ncc2C(F)(F)F)C1 (some centres unmarked) — remaining binding (CDK3; binding; competition with immobilised ligand; 1 µM): 69%
CC(C)S(=O)(=O)c1ccc2nccc(Nc3ccc4sc(C5CCCC5)nc4c3)c2c1 — activity vs control (CDK3 with cyclin E; enzyme activity; inhibitor; 1 µM): 96.5%
COc1ccc2oc(-c3ccc4nc(N)oc4c3)c/c(=N\c3ccccc3NC(=O)CCN)c2c1 — remaining binding (CDK3 with cyclin E; binding; 1 µM): 108%
CN1CCN(C(=O)c2ccc(NC(=O)Nc3ccc(N(C)c4ccnc(Nc5ccc(CS(C)(=O)=O)cc5)n4)cc3)cc2)CC1 — remaining binding (CDK3; binding; competition with immobilised ligand; 1 µM): 100%
C[C@]1(O)CCCN(c2nc(Nc3ccc(S(=O)(=O)N[C@H]4CC[C@H](CN5CCN(c6ccc(C7CCC(=O)NC7=O)cc6F)CC5)CC4)cc3F)ncc2C(F)(F)F)C1 (some centres unmarked) — remaining binding (CDK3; binding; competition with immobilised ligand; 1 µM): 74%
C=CC(=O)N1CCC([C@@H]2CCNc3c(C(N)=O)c(-c4ccc(Oc5ccccc5)cc4)nn32)CC1 — inhibition (CDK3; enzyme activity; inhibitor; 1 µM): 8%
